Values after ≈ are worked out from the molar mass of the structure shown.

The experiment relates to Mycolicibacterium smegmatis. The experiment can be described thus: Antimicrobial activity against wild-type Mycobacterium smegmatis SMR5 by microplate Alamar blue assay. It counts as functional. Summed up:
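M. smegmatis SMR5 carried either control plasmid pMS2 or rv0194 expression vector pML655. Cells were grown at 37°C in Middlebrook 7H9 with 0.2% glycerol and 0.05% Tween 80, then tested by microplate Alamar blue assay. MIC was the lowest antibiotic concentration reducing culture viability by ≥90%, read by fluorescence (ex 530/em 590 nm, room temperature).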
A general note: Resazurin is reduced to fluorescent resorufin, in cell work by metabolically active cells.
Broadly, the MIC is the smallest concentration in the dilution series that meets the test's criterion for growth inhibition. As to `CC1(C)S[C@@H]2[C@H](NC(=O)[C@H](N)c3ccccc3)C(=O)N2[C@H]1C(=O)O` [AMPICILLIN], 125 µg/mL (≈ 358 µM) was the least that counted as inhibitory (MIC).

In turn, `O=C(N[C@H](CO)[C@H](O)c1ccc([N+](=O)[O-])cc1)C(Cl)Cl` [CHLORAMPHENICOL] registered an MIC of 32 µg/mL (≈ 99 µM).

With `CC[C@H]1OC(=O)[C@H](C)[C@@H](O[C@H]2C[C@@](C)(OC)[C@@H](O)[C@H](C)O2)[C@H](C)[C@@H](O[C@@H]2O[C@H](C)C[C@H](N(C)C)[C@H]2O)[C@](C)(O)C[C@@H](C)C(=O)[C@H](C)[C@@H](O)[C@]1(C)O` [ERYTHROMYCIN], 2.5 µg/mL (≈ 3.41 µM) was the least that counted as inhibitory (MIC).

The molecule `CO[C@@H]1[C@@H](OC(N)=O)[C@@H](O)[C@H](Oc2ccc3c(O)c(NC(=O)c4ccc(O)c(CC=C(C)C)c4)c(=O)oc3c2C)OC1(C)C` [NOVOBIOCIN] yielded a minimum inhibitory concentration (MIC) of 4 µg/mL (≈ 6.53 µM). Against the preceding molecule, the MIC is about 1.6-fold higher.

`CN(C)[C@@H]1C(O)=C(C(N)=O)C(=O)[C@@]2(O)C(O)=C3C(=O)c4c(O)cccc4[C@@](C)(O)[C@H]3C[C@@H]12` [TETRACYCLINE]: the lowest concentration to inhibit growth (MIC) was 0.3 µg/mL (≈ 0.675 µM).

On to `CN[C@H](CC(C)C)C(=O)N[C@H]1C(=O)N[C@@H](CC(N)=O)C(=O)N[C@H]2C(=O)N[C@H]3C(=O)N[C@H](C(=O)N[C@H](C(=O)O)c4cc(O)cc(O)c4-c4cc3ccc4O)[C@H](O)c3ccc(c(Cl)c3)Oc3cc2cc(c3O[C@@H]2O[C@H](CO)[C@@H](O)[C@H](O)[C@H]2O[C@H]2C[C@](C)(N)[C@H](O)[C@H](C)O2)Oc2ccc(cc2Cl)[C@H]1O` [VANCOMYCIN], for which 1.25 µg/mL (≈ 0.863 µM) was the least that counted as inhibitory (MIC).

The values are drawn from ChEMBL document CHEMBL1275448, “Identification of a novel multidrug efflux pump of Mycobacterium tuberculosis” (2008).
